The source made the active and inactive calls. No cut-off for these calls is given here.
Assays:
RKO [1] = assay: Induction of apoptosis in human RKO cells assessed as early apoptotic cells at 25 uM after 24 hrs by Annexin V/propidium iodide staining based flow cytometry (reference value: 9.62%); format: functional
RKO [2] = assay: Induction of apoptosis in human RKO cells assessed as necrotic cells at 25 uM after 24 hrs in presence of oxaliplatin by Annexin V/propidium iodide staining based flow cytometry (reference value: 0.22%); format: functional
[3] = Oral bioavailability in rat at 10 mg/kg; format: ADME, organism-based; details: in vivo
[4] = Tmax in rat at 10 mg/kg, po; format: ADME, organism-based; details: in vivo
HCT-116 [5] = assay: Induction of apoptosis in human HCT116 cells assessed as live cells at 50 uM after 24 hrs by Annexin V/propidium iodide staining based flow cytometry (reference value: 84.4%); format: functional
Mast cell [6] = assay: Inhibition of degranulation in IgE-labeled bone marrow-derived mast cells (unknown origin) assessed as reduction in beta-hexosaminidase release by measuring absorbance at 20 uM preincubated for 1 hr followed by HSA stimulation and measured after 15 mins (reference value: 0.26 +/- 0.025); format: functional
RKO [7] = assay: Induction of apoptosis in human RKO cells assessed as necrotic cells at 50 uM after 24 hrs by Annexin V/propidium iodide staining based flow cytometry (reference value: 0.56%); format: functional
Cytochrome P450 1A2 = Cytochrome P450 1A2 (Homo sapiens, UniProt P05177); assay: Inhibition of CYP1A2 in human liver microsomes assessed as reduction in phenacetin-O-deethylation by tandem mass spectrometry analysis; format: ADME
Summary of the method: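 Pooled human liver microsomes incubated with compound at 0–50 μM final; CYP probe activities (phenacetin O-deethylation for 1A2, tolbutamide 4-hydroxylation for 2C9, omeprazole hydroxylation for 2C19, dextromethorphan O-demethylation for 2D6) run as a cocktail incubation and quantified by tandem MS; duplicates; IC50 derived.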

HCT-116 [8] = assay: Cell cycle arrest in human HCT116 cells assessed as accumulation at S phase at 25 uM after 24 hrs propidium iodide staining based flow cytometry (reference value: 18%); format: functional
Summary of the method: (§1)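 HCT116 and RKO cells were treated with compound alone or with oxaliplatin for 24 h before harvest. Cells were stained with propidium iodide, and DNA content was analysed by flow cytometry. Cell-cycle phase populations, including sub-G1, are given as percentages.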

Mus musculus [9] = assay: Antiallergic activity in mouse model of IgE/antigen-stimulated passive cutaneous anaphylaxis assessed as Evans blue exudation at 50 mg/kg, ip administered as single dose for 1 hr treated at 24 hrs post anti-DNP IgE treatment followed by DNP-HSA/Evans blue addition and measured after 1 hr (reference value: 149 +/- 16.9 ug/ml); format: functional
RKO [10] = assay: Cell cycle arrest in human RKO cells assessed as accumulation at G1/G0 phase at 10 uM after 24 hrs propidium iodide staining based flow cytometry (reference value: 39.9%); format: functional; summary of the method: as §1
Mast cell [11] = assay: Inhibition of degranulation in IgE-labeled bone marrow-derived mast cells (unknown origin) assessed as reduction in beta-hexosaminidase release by measuring absorbance at 10 uM preincubated for 1 hr followed by HSA stimulation and measured after 15 mins (reference value: 0.26 +/- 0.025); format: functional
RKO [12] = assay: Induction of apoptosis in human RKO cells assessed as necrotic cells at 25 uM after 24 hrs by Annexin V/propidium iodide staining based flow cytometry (reference value: 0.56%); format: functional
HCT-116 [13] = assay: Cell cycle arrest in human HCT116 cells assessed as accumulation at sub-G1 phase at 25 uM after 24 hrs propidium iodide staining based flow cytometry (reference value: 17.8%); format: functional; summary of the method: as §1
RKO [14] = assay: Induction of apoptosis in human RKO cells assessed as late apoptotic cells at 10 uM after 24 hrs by Annexin V/propidium iodide staining based flow cytometry (reference value: 7.42%); format: functional
RKO [15] = assay: Cell cycle arrest in human RKO cells assessed as accumulation at G2/M phase at 25 uM after 24 hrs in presence of oxaliplatin propidium iodide staining based flow cytometry (reference value: 39.2%); format: functional; summary of the method: as §1
RKO [16] = assay: Induction of apoptosis in human RKO cells assessed as live cells at 25 uM after 24 hrs by Annexin V/propidium iodide staining based flow cytometry (reference value: 82.4%); format: functional
HCT-116 [17] = assay: Induction of apoptosis in human HCT116 cells assessed as late apoptotic cells at 25 uM after 24 hrs in presence of oxaliplatin by Annexin V/propidium iodide staining based flow cytometry (reference value: 14.2%); format: functional
HCT-116 [18] = assay: Induction of apoptosis in human HCT116 cells assessed as decrease in Bcl-XL expression at 10 to 50 uM after 24 hrs by Western blot analysis; format: functional, cell-based
Summary of the method: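 HCT116 and RKO cells given a range of compound doses for 24 h; lysates probed by Western blot for apoptosis-related proteins (p53, BAX, BCLxL).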

RKO [19] = assay: Induction of apoptosis in human RKO cells assessed as necrotic cells at 10 uM after 24 hrs by Annexin V/propidium iodide staining based flow cytometry (reference value: 0.56%); format: functional
[20] = AUCt in rat at 10 mg/kg, po; format: ADME, organism-based; details: in vivo
Summary of the method: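 Male rats given a single dose, 5 mg/kg intravenously or 10 mg/kg orally. Plasma PK parameters were reported as mean ± SD: AUCt, AUC∞, Cmax, Tmax, T1/2, CL, Vss and oral bioavailability F.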

[21] = target: UDP-glucuronosyltransferase 1A4 (Homo sapiens, UniProt P22310); assay: Inhibition of UGT1A4 in human liver microsomes assessed as reduction in trifluoperazine N-glucuronidation by tandem mass spectrometry analysis; format: ADME
Summary of the method: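 Pooled human liver microsomes; test compound at final 0–50 μM in a cocktail incubation with probe substrates: midazolam 1′-hydroxylation (CYP3A), SN-38 glucuronidation (UGT1A1), trifluoperazine N-glucuronidation (UGT1A4), mycophenolic acid glucuronidation (UGT1A9), naloxone 3-glucuronidation (UGT2B7). Metabolites measured by tandem MS; IC50 determined; duplicate.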

Mus musculus [22] = assay: Antidiabetic activity in high-fat diet induced obese C57BL/6J mouse assessed as reduction in blood glucose level at 100 mg/kg, po administered for 1 week starting from week 4 post high fat diet followed by glucose challenge and measured up to 120 mins by IPGTT; format: functional, organism-based
Summary of the method: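 Eight-week-old C57BL/6J mice were fed a high-fat diet (60% kcal fat, 0.5% cholesterol, 10% fructose) for 4 weeks. From week 4 they were dosed orally for 1 week (n = 6 per group), with sitagliptin 10 mg/kg as comparator. An intraperitoneal glucose tolerance test (1.5 g/kg glucose) followed, and the area under the curve was calculated.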

[23] = Metabolic stability in rat liver microsomes assessed as parent compound remaining after 30 mins by LC-MS/MS analysis; format: ADME, Microsome; details: read-out: Stability
HCT-116 [24] = assay: Antiproliferative activity against human HCT116 cells up to 50 uM up to 72 hrs by CCK8 assay; format: functional, cell-based
Summary of the method: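 HCT116 and RKO cells were treated with compound alone or with oxaliplatin and grown for 0–72 h. Viability was read by CCK-8 colorimetry at 450 nm.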

RKO [25] = assay: Induction of apoptosis in human RKO cells assessed as early apoptotic cells at 25 uM after 24 hrs in presence of oxaliplatin by Annexin V/propidium iodide staining based flow cytometry (reference value: 6.33%); format: functional
HCT-116 [26] = assay: Induction of apoptosis in human HCT116 cells assessed as live cells at 25 uM after 24 hrs by Annexin V/propidium iodide staining based flow cytometry (reference value: 84.4%); format: functional

Chain of Cytochrome P450 1A2 (P05177 whole entry): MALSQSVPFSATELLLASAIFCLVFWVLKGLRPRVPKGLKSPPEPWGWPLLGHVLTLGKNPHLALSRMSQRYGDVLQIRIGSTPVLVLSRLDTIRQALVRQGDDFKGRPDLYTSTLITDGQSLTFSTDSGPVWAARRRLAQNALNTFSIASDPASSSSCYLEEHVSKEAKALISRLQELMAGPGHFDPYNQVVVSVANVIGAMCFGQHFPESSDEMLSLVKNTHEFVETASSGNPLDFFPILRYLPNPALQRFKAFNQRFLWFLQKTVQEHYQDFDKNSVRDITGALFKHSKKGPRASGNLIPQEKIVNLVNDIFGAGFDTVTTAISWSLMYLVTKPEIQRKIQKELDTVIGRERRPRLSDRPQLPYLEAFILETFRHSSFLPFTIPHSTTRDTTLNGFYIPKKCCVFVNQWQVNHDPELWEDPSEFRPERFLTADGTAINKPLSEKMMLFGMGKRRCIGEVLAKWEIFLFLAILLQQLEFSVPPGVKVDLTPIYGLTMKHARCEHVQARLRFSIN
Chain of UDP-glucuronosyltransferase 1A4 (P22310 whole entry): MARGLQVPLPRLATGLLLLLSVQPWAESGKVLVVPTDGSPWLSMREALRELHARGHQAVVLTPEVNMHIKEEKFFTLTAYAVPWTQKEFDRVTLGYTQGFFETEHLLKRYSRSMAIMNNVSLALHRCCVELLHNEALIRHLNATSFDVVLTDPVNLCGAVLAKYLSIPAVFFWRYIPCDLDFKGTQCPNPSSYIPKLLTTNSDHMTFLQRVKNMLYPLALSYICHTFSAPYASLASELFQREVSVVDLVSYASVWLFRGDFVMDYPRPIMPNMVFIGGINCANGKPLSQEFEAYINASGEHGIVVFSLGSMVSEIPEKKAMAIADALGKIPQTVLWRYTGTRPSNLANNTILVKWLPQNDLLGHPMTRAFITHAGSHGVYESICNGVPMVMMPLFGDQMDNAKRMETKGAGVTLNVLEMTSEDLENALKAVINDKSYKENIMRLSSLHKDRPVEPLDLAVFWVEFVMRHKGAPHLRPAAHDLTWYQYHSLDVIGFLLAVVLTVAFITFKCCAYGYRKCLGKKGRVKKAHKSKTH

## Cl.O=C1c2ccccc2C(=O)c2c1cccc2-c1cnn(C2CCNCC2)c1
RKO [1]
  Activity: 19.3%
RKO [2]
  Activity: 5.07%
[3]
  bioavailability: 63.6%
[4]
  Tmax: 6 h
HCT-116 [5]
  Activity: 21.2%
Mast cell [6]
  OD: 0.126
RKO [7]
  Activity: 0.006%
Cytochrome P450 1A2
  IC50: 16.3 µM
HCT-116 [8]
  Activity: 11.4%
Mus musculus [9]
  Activity: 49.9 µg/mL
RKO [10]
  Activity: 46.7%
Mast cell [11]
  OD: 0.2
RKO [12]
  Activity: 4.61%
HCT-116 [13]
  Activity: 32.5%
RKO [14]
  Activity: 11.2%
RKO [15]
  Activity: 19.2%
RKO [16]
  Activity: 36.7%
HCT-116 [17]
  Activity: 21.8%
HCT-116 [18]
  Activity: Active
RKO [19]
  Activity: 0.89%
[20]
  AUC(0-t): 8920 ng·h/mL
[21]
  IC50: > 50 µM
Mus musculus [22]
  Activity: Active
[23]
  remaining at 0.5 h: 67.8%
HCT-116 [24]
  Activity: Active
RKO [25]
  Activity: 24.4%
HCT-116 [26]
  Activity: 49.4%
